From ChEMBL document CHEMBL1129498, “Azole endothelin antagonists. 2. Structure-activity studies” (J Med Chem, 1996)
pIC50: −log10 of the molar value.

How the values were obtained:
[1] = target: T1, Endothelin receptor type B (Sus scrofa, UniProt P35463); experiment: Inhibitory activity was evaluated against ET- B Binding to Endothelin B receptor from porcine cerebellar membranes
T1 sequence (P35463 whole entry): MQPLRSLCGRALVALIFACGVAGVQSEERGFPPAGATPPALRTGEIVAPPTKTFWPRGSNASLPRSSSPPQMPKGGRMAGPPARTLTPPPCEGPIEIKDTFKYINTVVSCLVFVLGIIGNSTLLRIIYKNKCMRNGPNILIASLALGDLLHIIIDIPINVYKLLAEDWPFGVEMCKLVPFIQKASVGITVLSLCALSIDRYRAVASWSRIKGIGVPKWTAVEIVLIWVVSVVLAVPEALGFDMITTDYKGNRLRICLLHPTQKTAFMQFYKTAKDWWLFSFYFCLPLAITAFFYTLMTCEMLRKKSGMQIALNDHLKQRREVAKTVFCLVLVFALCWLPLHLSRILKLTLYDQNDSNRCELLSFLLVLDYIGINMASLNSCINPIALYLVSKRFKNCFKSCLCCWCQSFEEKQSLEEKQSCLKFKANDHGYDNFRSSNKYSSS

[2] = system: MMQ; experiment: Inhibitory activity was evaluated by measuring the PI hydrolysis in MMQ cell line; assay type: functional, cell-based, Rattus norvegicus; details: Rattus norvegicus, MMQ
Summary of the method: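 MMQ cells (0.4 × 10⁶ cells/mL) labeled 16 h with 10 µCi/mL [³H]myoinositol in RPMI, PBS-washed, then held 60 min in buffer A with protease inhibitors and 10 mM LiCl. Compound pre-incubated 5 min, then 1 nM ET-1 challenge for 30 min at 37 °C, stopped with chloroform-methanol. Total inositol phosphates extracted and taken from the aqueous phase by AG1-X8 anion-exchange batch chromatography.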

[3] = target: T2, Endothelin-1 receptor (Rattus norvegicus, UniProt P26684); experiment: Inhibitory activity was evaluated against ET- A Binding to Endothelin A receptor in MMQ cell homogenates; assay type: cell-free
T2 sequence (P26684 whole entry): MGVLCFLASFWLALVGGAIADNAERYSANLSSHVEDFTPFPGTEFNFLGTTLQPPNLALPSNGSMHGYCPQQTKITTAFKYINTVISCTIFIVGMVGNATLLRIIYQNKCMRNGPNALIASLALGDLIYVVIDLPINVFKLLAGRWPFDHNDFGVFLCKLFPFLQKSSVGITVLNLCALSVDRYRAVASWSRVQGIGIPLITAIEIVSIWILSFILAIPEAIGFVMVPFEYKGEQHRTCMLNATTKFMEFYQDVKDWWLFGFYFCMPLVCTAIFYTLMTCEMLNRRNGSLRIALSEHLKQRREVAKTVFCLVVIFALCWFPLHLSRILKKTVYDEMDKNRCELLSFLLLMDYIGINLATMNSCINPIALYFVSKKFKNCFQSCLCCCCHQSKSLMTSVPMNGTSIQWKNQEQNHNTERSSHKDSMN

Compound | pIC50 [1] | pIC50 [2] | pIC50 [3]
Cc1[nH]c([C@@H](Cc2c[nH]c3ccccc23)NC(=O)[C@H](CC(C)C)NC(=O)N2CCCCCC2)nc1C(=O)O | < 4.00 | 6.11 | –
Cc1oc([C@@H](Cc2c[nH]c3ccccc23)NC(=O)[C@H](CC(C)C)NC(=O)NCc2ccccc2)nc1C(=O)O | 4.02 | – | 5.06
Cc1[nH]c([C@@H](Cc2cn(C)c3ccccc23)NC(=O)[C@H](CC(C)C)NC(=O)NC2CCC(O)CC2)nc1C(=O)O (stereo not given in full) | < 4.00 | – | 6.96
CCn1cc(C[C@@H](NC(=O)[C@H](CC(C)C)NC(=O)NC2CCCCC2)c2nc(C(=O)O)c(C)o2)c2ccccc21 | < 4.00 | – | –
Cc1[nH]c([C@@H](Cc2cn(C)c3ccccc23)NC(=O)[C@H](CC(C)C)NC(=O)NC2CCC(C)CC2)nc1C(=O)O (stereo not given in full) | 4.10 | – | 6.85
Cc1oc([C@@H](Cc2cn(C)c3ccccc23)NC(=O)[C@H](CC(C)C)NC(=O)NC2CCC(O)CC2)nc1C(=O)O (stereo not given in full) | < 4.00 | – | 5.60
Cc1oc([C@@H](Cc2cn(C)c3ccccc23)NC(=O)[C@H](CC(C)C)NC(=O)N2CCCCCC2)nc1C(=O)O | < 4.00 | – | 6.21
COC(=O)C1(NC(=O)N[C@@H](CC(C)C)C(=O)N[C@H](Cc2cn(C)c3ccccc23)c2nc(C(=O)O)c(C)o2)CCCCC1 | < 4.05 | – | 6.92
Cc1oc([C@@H](Cc2c[nH]c3ccccc23)NC(=O)[C@H](CC(C)C)NC(=O)N2CCCCCC2)nc1C(=O)NCC(=O)O | < 4.00 | – | 5.72
Cc1oc([C@@H](Cc2c[nH]c3ccccc23)NC(=O)[C@H](CC(C)C)NC(=O)N2CCCCCC2)nc1CC(=O)O | < 4.00 | – | 5.02
Cc1[nH]c([C@@H](Cc2c[nH]c3ccccc23)NC(=O)[C@H](CC(C)C)NS(=O)(=O)N2CCCCCC2)nc1C(=O)O | < 4.00 | – | < 4.00
CCN(CC)C(=O)N[C@@H](CC(C)C)C(=O)N[C@H](Cc1c[nH]c2ccccc12)c1nc(C(=O)O)c(C)[nH]1 | < 4.00 | – | 6.00
Cc1oc([C@@H](Cc2cn(C)c3ccccc23)NC(=O)[C@H](CC(C)C)NC(=O)NC2CCCC2)nc1C(=O)O | 4.00 | – | 6.52
Cc1[nH]c([C@@H](Cc2c[nH]c3ccccc23)NC(=O)[C@H](CC(C)C)NC(=O)NC2CCCCC2)nc1C(=O)O | < 4.00 | – | 7.12
Cc1oc([C@@H](Cc2cn(C)c3ccccc23)NC(=O)[C@H](CC(C)C)NC(=O)NC2CCCCC2C)nc1C(=O)O (stereo not given in full) | < 4.00 | – | 6.19
Cc1[nH]c([C@@H](Cc2cn(C)c3ccccc23)NC(=O)[C@H](CC(C)C)NC(=O)N2CCCCCC2)nc1C(=O)O | < 4.00 | – | –
Cc1oc([C@@H](Cc2cn(C)c3ccccc23)NC(=O)[C@H](CC(C)C)NC(=O)NC2CCC(C)CC2)nc1C(=O)O (stereo not given in full) | < 4.00 | – | –
Cc1c(C(=O)O)nc([C@@H](Cc2c[nH]c3ccccc23)NC(=O)[C@H](CC(C)C)NC(=O)N2CCCCCC2)n1C | < 4.00 | – | –
Cc1oc([C@@H](Cc2c[nH]c3ccccc23)NC(=O)[C@H](CC(C)C)NC(=O)N2CCCCCC2)nc1C(=O)NO | < 4.00 | – | 5.54
CCN(CC)C(=O)N[C@@H](CC(C)C)C(=O)N[C@H](Cc1c[nH]c2ccccc12)c1nc(C(=O)O)c(C)o1 | < 4.00 | – | 5.52
Cc1oc([C@@H](Cc2c[nH]c3ccccc23)NC(=O)[C@H](CC(C)C)NC(=O)N2CCCCCC2)nc1C(=O)O | < 4.00 | 5.35 | –
Cc1oc([C@@H](Cc2cn(C)c3ccccc23)NC(=O)[C@H](CC(C)C)NC(=O)NC2CCCC(C)C2)nc1C(=O)O (stereo not given in full) | < 4.00 | – | 6.02
Cc1[nH]c([C@@H](Cc2c[nH]c3ccccc23)NC(=O)[C@H](CC(C)C)NC(=O)NCc2ccccc2)nc1C(=O)O | < 4.00 | – | 5.68
Cc1oc([C@@H](Cc2cn(C)c3ccccc23)NC(=O)[C@H](CC(C)C)NC(=O)Nc2c(F)c(F)c(F)c(F)c2F)nc1C(=O)O | < 4.00 | – | 5.45
Cc1oc([C@@H](Cc2c[nH]c3ccccc23)NC(=O)[C@H](CC(C)C)NS(=O)(=O)N2CCCCCC2)nc1C(=O)O | < 4.00 | – | < 4.00
Cc1oc([C@@H](Cc2c[nH]c3ccccc23)NC(=O)[C@H](CC(C)C)NC(=O)NC2CCCCC2)nc1C(=O)O | < 4.00 | – | –
Cc1c(C(=O)O)nc([C@@H](Cc2c[nH]c3ccccc23)NC(=O)[C@H](CC(C)C)NC(=O)N2CCCCCC2)n1Cc1ccccc1 | < 4.00 | – | –
Cc1oc([C@@H](Cc2cn(C)c3ccccc23)NC(=O)[C@H](CC(C)C)NC(=O)NC2CCCCC2)nc1C(=O)O | < 4.00 | – | 6.66
Cc1oc([C@@H](Cc2cn(C)c3ccccc23)NC(=O)[C@H](CC(C)C)NC(=O)Nc2ccc(F)cc2)nc1C(=O)O | < 4.00 | – | 5.72

Molecules with a higher pIC50 [1], results first:

pIC50 [1] | pIC50 [2] | pIC50 [3] | Compound
4.47 | 8.39 | 7.96 | Cc1[nH]c([C@@H](Cc2cn(C)c3ccccc23)NC(=O)[C@H](CC(C)C)NC(=O)NC2CCCCC2)nc1C(=O)O
4.26 | – | 6.14 | CCn1cc(C[C@@H](NC(=O)[C@H](CC(C)C)NC(=O)NC2CCCCC2)c2nc(C(=O)O)c(C)[nH]2)c2ccccc21
4.72 | – | 6.05 | Cc1oc([C@@H](Cc2cn(C)c3ccccc23)NC(=O)[C@H](CC(C)C)NC(=O)NC23CC4CC(CC(C4)C2)C3)nc1C(=O)O
4.47 | 8.44 | 8.23 | Cc1oc([C@@H](Cc2cn(C)c3ccccc23)NC(=O)[C@H](CC(C)C)NC(=O)N2CCc3ccccc32)nc1C(=O)O
4.19 | – | 5.52 | CNC(=O)c1nc([C@@H](Cc2c[nH]c3ccccc23)NC(=O)[C@H](CC(C)C)NC(=O)N2CCCCCC2)oc1C
4.59 | – | 6.36 | Cc1oc([C@@H](Cc2cn(C)c3ccccc23)NC(=O)[C@H](CC(C)C)NC(=O)NC2C3CC4CC(C3)CC2C4)nc1C(=O)O (stereo not given in full)
4.92 | – | 7.24 | Cc1oc([C@@H](Cc2cn(C)c3ccccc23)NC(=O)[C@H](CC(C)C)NC(=O)n2ccc3ccccc32)nc1C(=O)O
4.89 | – | 7.74 | Cc1[nH]c([C@@H](Cc2cn(C)c3ccccc23)NC(=O)[C@H](CC(C)C)NC(=O)NC2CCCCC2C)nc1C(=O)O (stereo not given in full)
4.43 | 8.89 | 8.12 | Cc1[nH]c([C@@H](Cc2cn(C)c3ccccc23)NC(=O)[C@H](CC(C)C)NC(=O)Nc2ccccc2)nc1C(=O)O
4.66 | 8.07 | 7.59 | Cc1[nH]c([C@@H](Cc2cn(C)c3ccccc23)NC(=O)[C@H](CC(C)C)NC(=O)NC2CCCC(C)C2)nc1C(=O)O (stereo not given in full)
4.18 | 9.05 | 7.48 | Cc1oc([C@@H](Cc2cn(C)c3ccccc23)NC(=O)[C@H](CC(C)C)NC(=O)N2CCCc3ccccc32)nc1C(=O)O
5.62 | 7.59 | 7.77 | Cc1oc([C@@H](Cc2cn(C)c3ccccc23)NC(=O)[C@H](CC(C)C)NC(=O)Nc2ccccc2F)nc1C(=O)O
4.25 | – | 6.70 | Cc1oc([C@@H](Cc2cn(C)c3ccccc23)NC(=O)[C@H](CC(C)C)NC(=O)NC2(C)CCCCC2)nc1C(=O)O
4.12 | – | 6.40 | Cc1oc([C@@H](Cc2cn(C)c3ccccc23)NC(=O)[C@H](CC(C)C)NC(=O)NC2CCCCCC2)nc1C(=O)O
4.26 | – | 7.18 | Cc1oc([C@@H](Cc2cn(C)c3ccccc23)NC(=O)[C@H](CC(C)C)NC(=O)Nc2cccc(F)c2)nc1C(=O)O
4.17 | 7.37 | 7.43 | Cc1[nH]c([C@@H](Cc2cn(C)c3ccccc23)NC(=O)[C@H](CC(C)C)NC(=O)NC2CCCC2)nc1C(=O)O
4.18 | – | 7.13 | Cc1oc([C@@H](Cc2cn(C)c3ccccc23)NC(=O)[C@H](CC(C)C)NC(=O)Nc2ccccn2)nc1C(=O)O
4.37 | – | – | CCOC(=O)c1nc([C@@H](Cc2c[nH]c3ccccc23)NC(=O)[C@H](CC(C)C)NC(=O)N2CCCCCC2)oc1C
4.32 | – | 6.64 | Cc1oc([C@@H](Cc2cn(C)c3ccccc23)NC(=O)[C@H](CC(C)C)NC(=O)NC2CCCc3ccccc32)nc1C(=O)O (stereo not given in full)
4.17 | – | 6.10 | Cc1oc([C@@H](Cc2cn(C)c3ccccc23)NC(=O)[C@H](CC(C)C)NC(=O)NC2CC3CCC2C3)nc1C(=O)O (stereo in doubt; 15o)
4.59 | – | 6.35 | Cc1oc([C@@H](Cc2cn(C)c3ccccc23)NC(=O)[C@H](CC(C)C)NC(=O)NC2CC3CCC2C3)nc1C(=O)O (stereo in doubt; 15p)
